Activity, Ki and IC50 data for 5 compounds are collected here from ChEMBL document CHEMBL1144472, “Pyrogallol-based molecules as potent inhibitors of the antiapoptotic Bcl-2 proteins” (J Med Chem, 2007).

The test system of experiment [1] is MDA-MB-231. The experiment in a line: Induction of cell death in human MDA-MB-231 cells after 96 hrs by trypan blue exclusion assay. Format: functional, cell-based. The method, boiled down:
(§1)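 MDA-MB-231 breast cancer cells were exposed to the inhibitor for 96 hours across a dose series that included 10, 100 and 1000 nM. Viability was scored by trypan blue exclusion.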

Experiment [2] addresses T1, Apoptosis regulator Bcl-2 (Homo sapiens, UniProt P10415). The experiment in a line: Displacement of FAM-Bid BH3 peptide from human recombinant Bcl2 by FP-based binding assay. Put shortly:
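Competitive fluorescence-polarization binding assay with recombinant human Bcl-2 and a fluorescently tagged Bid BH3 peptide as tracer. Ki values were derived from the competitive binding curves.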

Experiment [3] deals with T1, Apoptosis regulator Bcl-2. The experiment is described as follows: Displacement of biotinylated Bim BH3 peptide from recombinant His-tagged Bcl2 by ELISA assay. In general terms: An ELISA detects its analyte on a solid surface through an enzyme-linked reagent.
In experiment [4] the target is T2, Induced myeloid leukemia cell differentiation protein Mcl-1 (Homo sapiens, UniProt Q07820). The experiment in a line: Displacement of FAM-Bid BH3 peptide from human Mcl1 by FP-based binding assay.
T2 sequence (Q07820 whole entry): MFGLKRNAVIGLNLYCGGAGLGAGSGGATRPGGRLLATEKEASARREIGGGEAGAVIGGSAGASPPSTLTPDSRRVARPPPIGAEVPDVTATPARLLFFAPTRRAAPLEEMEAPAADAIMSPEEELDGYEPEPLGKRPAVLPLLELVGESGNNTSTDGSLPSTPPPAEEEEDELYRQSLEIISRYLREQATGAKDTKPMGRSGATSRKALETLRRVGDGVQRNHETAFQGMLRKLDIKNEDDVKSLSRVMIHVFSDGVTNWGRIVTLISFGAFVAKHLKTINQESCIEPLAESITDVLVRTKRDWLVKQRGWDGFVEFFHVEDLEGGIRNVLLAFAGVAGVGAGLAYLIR
Experiment [5] concerns the target T2, Induced myeloid leukemia cell differentiation protein Mcl-1. The experiment is described as follows: Displacement of biotinylated Bim BH3 peptide from recombinant His-tagged Mcl1 by ELISA assay.
The subject of experiment [6] is MDA-MB-231. The experiment is described as follows: Induction of cell death in human MDA-MB-231 cells at 10 nM after 96 hrs by trypan blue exclusion assay. Format: functional, cell-based. The method, boiled down:
as §1

As usually defined, the Ki is the dissociation constant of the complex between target and ligand, obtained from inhibition or displacement. A word on the IC50: it is the concentration that gives 50% inhibition.

Molecules are shown by their SMILES. Active and inactive are the calls of the source. The rule behind the calls is not given here.

T1 sequence (P10415 whole entry): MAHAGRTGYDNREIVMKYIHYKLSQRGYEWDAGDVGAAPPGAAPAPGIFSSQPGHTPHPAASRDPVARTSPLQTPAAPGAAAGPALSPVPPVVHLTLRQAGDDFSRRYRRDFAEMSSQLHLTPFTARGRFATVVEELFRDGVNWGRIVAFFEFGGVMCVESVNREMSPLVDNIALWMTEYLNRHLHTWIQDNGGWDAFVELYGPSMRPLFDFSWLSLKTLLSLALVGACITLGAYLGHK

Turning to `CN(C)CC[C@H](CSc1ccccc1)Nc1ccc(S(=O)(=O)NC(=O)c2ccc(N3CCN(Cc4ccccc4-c4ccc(Cl)cc4)CC3)cc2)cc1[N+](=O)[O-]`, the Activity result in the experiment with MDA-MB-231 [1] is “Dose-dependent effect”.

For `CC(C)c1cc(C(=O)N2CCc3ccccc3C2)c(O)c(O)c1O`, in experiment [2], the inhibitory constant (Ki) worked out at 3100 nM. Also, the concentration for half-maximal inhibition (IC50) in experiment [3] was 38200 nM. The Activity result in the experiment with MDA-MB-231 [1] was “Dose-dependent effect”.

Turning to `CN(CCCc1ccccc1)S(=O)(=O)c1cc(C(=O)N2CCc3ccc(S(=O)(=O)NCCc4ccccc4)cc3C2)c(O)c(O)c1O`, the Ki in experiment [2] is 110 nM; in experiment [4], 150 nM. Moreover, the results for the concentration for half-maximal inhibition (IC50) in experiment [5] and in experiment [3] were 39 nM and 330 nM, respectively. Further, the outcome with MDA-MB-231 [6] was Active. Moreover, in the experiment with MDA-MB-231 [1], the Activity entry is “Dose-dependent effect”.

With `CC(C)c1cc(C(=O)Nc2ccccc2)c(O)c(O)c1O`, the Ki in experiment [2] is 31900 nM. Further, the Activity result in the experiment with MDA-MB-231 [1] is “Dose-dependent effect”.

As for `CC(C)c1cc(C(=O)N2CCc3ccc(S(=O)(=O)NCCc4ccccc4)cc3C2)c(O)c(O)c1O`, the inhibition constant Ki in experiment [2] amounted to 590 nM. The IC50 in experiment [3] came to 6600 nM. In addition, the Activity result in the experiment on MDA-MB-231 [1] is “Dose-dependent effect”.
